Source: ChEMBL document CHEMBL1134641, “Progress toward the development of a safe and effective agent for treating reentrant cardiac arrhythmias: synthesis and evaluation of ibutilide analogues with enhanced metabolic stability and diminished proarrhythmic potential” (2001)

What was measured:
[1] = system: Canis familiaris; experiment: Heart Rate measured in canine just after inducing atrial flutter (AFL) termination by the compound at a dose of 0.24 umol/kg; assay type: functional, Canis lupus familiaris
[2] = system: Canis familiaris; experiment: Atrial effective refractory period (AERP) measured in canine just after inducing atrial flutter (AFL) termination by the compound at a dose of 1.2 uM/kg; assay type: functional, Canis lupus familiaris, Heart
[3] = organism: Canis familiaris; experiment: Atrial flutter cycle length (AFCLl) measured in canine just after inducing atrial flutter (AFL) termination by the compound; assay type: functional, Canis lupus familiaris, Heart
[4] = system: Canis familiaris; experiment: Atrial MAPD90 measured in canine 24-h Infarction model at a single intravenous dose of 2.4 uM/kg; assay type: functional, Canis lupus familiaris, Cardiac atrium
Outline: (§1)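 Male mongrel dogs (16-22 kg) with LAD permanently ligated in two stages; studied 24 h later. […] given IV in sequential doses to cumulative 0.24, 0.72, 2.4 µmol/kg. Saline controls (n=8) received vehicle, then a single IV 2.4 µmol/kg dose at the end. Measurements taken at baseline and 15 min after each dose. Means ± SEM, paired t-test, p ≤ 0.05.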

[5] = system: Canis familiaris; experiment: Ventricular effective refractory period ([…]) measured in canine just after inducing atrial flutter (AFL) termination by the compound at a dose of 1.2 uM/kg; assay type: functional, Canis lupus familiaris, Heart
Outline: (§2)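 Conscious dogs, loosely restrained in a sling, with exteriorized electrode leads, studied 2 weeks after instrumentation. AFL was induced and counted as sustained if it lasted 5 min. Compound in saline given intravenously every 5 min to cumulative 0.024-12.0 µmol/kg. VERP was measured at AFL termination and 3 min after each dose. Results are means ± SEM versus baseline, p ≤ 0.05.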

[6] = system: Canis familiaris; experiment: QT interval measured in canine 24-h Infarction model at an cumulative intravenous dose of 0.72 uM/kg; assay type: functional, Canis lupus familiaris
Outline: (§3)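 Dogs 24 h after two-stage LAD ligation. Compound in saline given iv in sequential doses (cumulative 0.24, 0.72, 2.4 µmol/kg); saline controls then given a single 2.4 µmol/kg iv dose. HR, IVR, BP, QT, spontaneous arrhythmias/min, ERPs and MAPD90 measured at baseline and 15 min after each dose. Means ± SEM, paired t-test, p≤0.05.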

[7] = system: Canis familiaris; experiment: Heart rate measured in canine 24-h Infarction model at an cumulative intravenous dose of 2.4 uM/kg; assay type: functional, Canis lupus familiaris; outline: as §1
[8] = system: Canis familiaris; experiment: Spontaneous arrhythmias measured in canine 24-h Infarction model at an cumulative intravenous dose of 2.4 uM/kg; assay type: functional, Canis lupus familiaris; outline: as §3
[9] = system: Canis familiaris; experiment: Ventricular effective refractory period ([…]) measured in canine just after inducing atrial flutter (AFL) termination by the compound at a dose of 7.2 uM/kg; assay type: functional, Canis lupus familiaris, Heart; outline: as §2
[10] = system: Canis familiaris; experiment: Ventricular effective refractory (VEPR) period measured in canine 24-h Infarction model at an cumulative intravenous dose of 0.72 uM/kg; assay type: functional, Canis lupus familiaris, Heart
Outline: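 Male mongrel dogs (16-22 kg) with LAD permanently ligated in two stages, studied 24 h after ligation. Compound given in saline (6.0 µmol/mL) as sequential intravenous doses to reach cumulative 0.24, 0.72 and 2.4 µmol/kg. VERP and other measurements taken at baseline and 15 min after each dose. Saline-dosed dogs served as controls. Results are means ± SEM, paired t-test, p ≤ 0.05.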

[11] = system: Canis familiaris; experiment: Idioventricular heart rate (IVR) measured in canine 24-h Infarction model at a single intravenous dose of 2.4 uM/kg; assay type: functional, Canis lupus familiaris; outline: as §1
[12] = organism: Canis familiaris; experiment: Heart Rate measured in canine just after inducing atrial flutter (AFL) termination by the compound; assay type: functional, Canis lupus familiaris
[13] = system: Canis familiaris; experiment: Blood pressure measured in canine 24-h Infarction model at a single intravenous dose of 2.4 uM/kg; assay type: functional, Canis lupus familiaris; outline: as §1
[14] = system: Canis familiaris; experiment: Number of canine in which nonsustained ventricular tachycardia (NSVT) was observed in PES-induced arrhythmias at an single intravenous dose of 2.4 uM/kg; assay type: functional, Canis lupus familiaris, Cardiac ventricle
Outline: (§4)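 Male mongrel dogs (16-22 kg) with LAD ligated in two stages, studied 24 h later. Programmed electrical stimulation at baseline and 15 min after each iv dose in saline (cumulative 0.24, 0.72, 2.4 µmol/kg). Saline controls then received a single 2.4 µmol/kg iv dose. Responses scored as NI (≤15 beats), NSVT (>15 beats, ends within 30 s), SVT (>30 s, needing pacing or cardioversion) or VF. A positive response was repeated.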

[15] = organism: Canis familiaris; experiment: QT interval measured in canine just after inducing atrial flutter (AFL) termination by the compound; assay type: functional, Canis lupus familiaris, Heart
Outline: (§5)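 Conscious, sling-restrained dogs with chronically implanted electrodes, studied after 2 weeks of recovery. Sustained AFL (>5 min) induced. Compound in saline given iv every 5 min to cumulative 0.024-12.0 µmol/kg. At AFL termination, HR, QT (paced cycle length 300 ms), AERP and VERP measured. Measurements then taken 3 min after each further dose. Significance p≤0.05 vs baseline.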

[16] = system: Canis familiaris; experiment: Number of canine in which ventricular fibrillation (VF) was observed in PES-induced arrhythmias at an single intravenous dose of 2.4 uM/kg; assay type: functional, Canis lupus familiaris, Cardiac ventricle; outline: as §4
[17] = system: Canis familiaris; experiment: Heart Rate measured in canine just after inducing atrial flutter (AFL) termination by the compound at a dose of 4.8 uM/kg; assay type: functional, Canis lupus familiaris
[18] = system: Canis familiaris; experiment: Blood pressure measured in canine 24-h Infarction model at an cumulative intravenous dose of 2.4 uM/kg; assay type: functional, Canis lupus familiaris; outline: as §1
[19] = system: Canis familiaris; experiment: Number of canine in which nonsustained ventricular tachycardia (NSVT) was observed in PES-induced arrhythmias at an cumulative intravenous dose of 0.24 uM/kg; assay type: functional, Canis lupus familiaris, Cardiac ventricle; outline: as §4
[20] = system: Canis familiaris; experiment: QT interval measured in canine 24-h Infarction model at an cumulative intravenous dose of 2.4 uM/kg; assay type: functional, Canis lupus familiaris; outline: as §3
[21] = system: Canis familiaris; experiment: Atrial MAPD90 measured in canine 24-h Infarction model at an cumulative intravenous dose of 2.4 uM/kg; assay type: functional, Canis lupus familiaris, Cardiac atrium; outline: as §1
[22] = system: Canis familiaris; experiment: Ventricular effective refractory period ([…]) measured in canine just after inducing atrial flutter (AFL) termination by the compound at a dose of 2.4 uM/kg; assay type: functional, Canis lupus familiaris, Heart; outline: as §2
[23] = system: Canis familiaris; experiment: Ventricular effective refractory period ([…]) measured in canine just after inducing atrial flutter (AFL) termination by the compound at a dose of 0.24 umol/kg; assay type: functional, Canis lupus familiaris, Heart; outline: as §2
[24] = system: Canis familiaris; experiment: Number of canine in which nonsustained ventricular tachycardia (NSVT) was observed in PES-induced arrhythmias at an cumulative intravenous dose of 0.72 uM/kg; assay type: functional, Canis lupus familiaris, Cardiac ventricle; outline: as §4
[25] = system: Canis familiaris; experiment: Idioventricular heart rate (IVR) measured in canine 24-h Infarction model at an cumulative intravenous dose of 0.24 uM/kg; assay type: functional, Canis lupus familiaris; outline: as §1
[26] = system: Canis familiaris; experiment: Atrial effective refractory period (AEPR) measured in canine 24-h Infarction model at an cumulative intravenous dose of 0.24 uM/kg; assay type: functional, Canis lupus familiaris, Cardiac atrium; outline: as §1
[27] = system: Canis familiaris; experiment: Ventricular MAPD90 measured in canine 24-h Infarction model at an cumulative intravenous dose of 2.4 uM/kg; assay type: functional, Canis lupus familiaris, Heart; outline: as §3
[28] = system: Canis familiaris; experiment: Atrial effective refractory period (AEPR) measured in canine 24-h Infarction model at an cumulative intravenous dose of 0.72 uM/kg; assay type: functional, Canis lupus familiaris, Cardiac atrium; outline: as §1
[29] = system: Canis familiaris; experiment: Ventricular MAPD90 measured in canine 24-h Infarction model at an cumulative intravenous dose of 0.72 uM/kg; assay type: functional, Canis lupus familiaris, Heart; outline: as §3
[30] = system: Canis familiaris; experiment: Number of canine in which sustained ventricular tachycardia (SVT) was observed in PES-induced arrhythmias at an cumulative intravenous dose of 0.72 uM/kg; assay type: functional, Canis lupus familiaris, Cardiac ventricle; outline: as §4
[31] = system: Canis familiaris; experiment: Heart Rate measured in canine just after inducing atrial flutter (AFL) termination by the compound at a dose of 1.2 uM/kg; assay type: functional, Canis lupus familiaris
[32] = system: Canis familiaris; experiment: QT interval measured in canine just after inducing atrial flutter (AFL) termination by the compound at a dose of 0.6 umol/kg; assay type: functional, Canis lupus familiaris, Heart; outline: as §5

## CCN(CCCCCC(C)(C)F)CCC[C@H](O)c1ccc(NS(C)(=O)=O)cc1.O=C(O)/C=C/C(=O)O
[1]
  HR: 128 beats min-1
[2]
  AERP: 160 ms
[3]
  AFLCl: 165 ms
[4]
  Atrial MAPD90: 209 ms
[5]
  VERP: 144 ms
[6]
  QT interval: 218 ms
[7]
  HR: 135 beats min-1
[8]
  PVCs: 73 number min-1
[9]
  VERP: 140 ms
[10]
  VERP: 170 ms
[11]
  IVR: 111 beats min-1
[12]
  HR: 108 beats min-1
[13]
  BP: 111 mmHg
[14]
  No. of canine: 0
[15]
  QT interval: 202 ms
[16]
  No. of canine: 0
[17]
  HR: 118 beats min-1
[18]
  BP: 119 mmHg
[19]
  No. of canine: 2
[20]
  QT interval: 240 ms
[21]
  Atrial MAPD90: 163 ms
[22]
  VERP: 143 ms
[23]
  VERP: 142 ms
[24]
  No. of canine: 0
[25]
  IVR: 138 beats min-1
[26]
  AERP: 149 ms
[27]
  Ventricular MAPD90: 185 ms
[28]
  AERP: 166 ms
[29]
  Ventricular MAPD90: 170 ms
[30]
  No. of canine: 2
[31]
  HR: 114 beats min-1
[32]
  QT interval: 208 ms
